Source: PubChem
SENP8 block-1 = SENP8 protease inhibitors, primary screen, biochemical, luminescence; Sentrin-specific protease 8 (Homo sapiens), Q96LD8; purified SENP8, Z-RLRGG-aminoluciferin cleavage; inhibition, % at 10 µM; 330,000 tested, 1.2% active; AID 2540, 2010; in the data active = inhibition above about 50%
Target sequence (Q96LD8 whole entry, looked up): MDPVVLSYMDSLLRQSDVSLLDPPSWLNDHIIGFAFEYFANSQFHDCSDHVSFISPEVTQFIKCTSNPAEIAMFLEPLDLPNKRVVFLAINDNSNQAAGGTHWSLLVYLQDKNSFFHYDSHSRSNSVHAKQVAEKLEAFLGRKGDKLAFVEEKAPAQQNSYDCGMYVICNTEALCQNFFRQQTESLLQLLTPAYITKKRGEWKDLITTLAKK
SENP7 block = SENP7 protease inhibitors, primary screen, biochemical, luminescence, uHTS; Sentrin-specific protease 7 (Homo sapiens), Q9BQF6; recombinant SENP7, Z-RLRGG-aminoluciferin luminescence, 40 min; inhibition, % at 5 µM; 330,000 tested, 1.5% active; AID 434973, 2010;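 active = inhibition above about 50% at the single test dose, limit read from the data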;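 note: plate controls were DMSO with enzyme for no effect and no enzyme buffer wells for full effect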
SENP1 inh = human SENP1 catalytic domain inhibitors, primary screen, biochemical, FRET, uHTS | inhibition, % at 10 µM | recombinant SENP1 catalytic domain, CyPet-SUMO1-YPet FRET cleavage | Sentrin-specific protease 1 (Homo sapiens), Q9P0U3 | 360,000 tested, 0.21% active;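 active = inhibition at least 30% at 10 µM, raw YFP signal under a set limit, fluorescence ratio 0.5 to 1.5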;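 note: 0% = enzyme with DMSO and 100% = no enzyme wells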
Target sequence (Q9P0U3 419-644 limits assumed): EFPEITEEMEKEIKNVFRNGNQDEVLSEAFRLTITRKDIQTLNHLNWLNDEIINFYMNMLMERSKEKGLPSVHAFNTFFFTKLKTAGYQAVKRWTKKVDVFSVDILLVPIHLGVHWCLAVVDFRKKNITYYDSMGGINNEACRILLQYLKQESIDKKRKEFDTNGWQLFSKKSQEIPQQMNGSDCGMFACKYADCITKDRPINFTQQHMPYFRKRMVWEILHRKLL
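Assay system: hSENP1 catalytic domain, recombinant. Amount: SENP1 enzyme, 20 pM final. Schedule: 50 min reaction, RT, dark. Technique: FRET, CFP and YFP emission. Control set: no-enzyme wells low, DMSO-plus-enzyme wells high control.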
HSP90 inh = HSP90 inhibitors, primary screen, cell lysate, luminescence | Heat shock protein HSP 90 (rabbit reticulocyte lysate; luciferase refolding) | Rabbit reticulocyte lysate, luciferase refolding luminescence, 3 h | inhibition, % at 5.6 µM | 290,000 tested, 0.91% active | AID 1789, 2009;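 active = inhibition above the screen-wide mean plus 3 SD, computed separately per campaign, cut at about 16% in these data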;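 note: 0% = DMSO wells and 100% = 60 µM geldanamycin wells; inhibitors lower the luminescence because luciferase stays unfolded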
SENP8 block-2 = human SENP8 protease inhibitors, primary screen, biochemical, fluorescence, Nedd8 protein substrate, uHTS; Sentrin-specific protease 8 (Homo sapiens), Q96LD8; 360,000 tested, 0.64% active; recombinant SENP8; inhibition, % at 20 µM; in the data active = inhibition mostly above about 40%, no sharp cut-off; inactive = mostly below about 27%
SENP6 inh = SENP6 protease inhibitors, primary screen, biochemical, luminescence, uHTS; Recombinant SENP6 catalytic domain, aminoluciferin luminescence; inhibition, % at 10 µM; 330,000 tested, 1.8% active;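 active = inhibition above about 50% at the single tested dose, limit read from the data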;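 note: plate controls were DMSO wells with enzyme for no effect and DMSO wells lacking enzyme for full effect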
HSP90 inh confirm = HSP90 inhibitors, confirmation, cell lysate, luminescence. AID 1846, 2009. 2,300 tested, 64% active. shares compounds with HSP90 inh. inhibition, % at 5.9 µM. rabbit reticulocyte lysate, luciferase refolding luminescence, 3 h; in the data active = inhibition above about 18%;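 note: 0% = vehicle wells and 100% = reference inhibitor wells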
luciferase ctr = firefly luciferase inhibitors, HSP90 counter-screen, confirmation, artefact control for HSP90 inhibitor project, biochemical, luminescence, triplicate; 2,300 tested, 48% active; shares compounds with HSP90 inh; AID 1847, 2009; inhibition, % at 5.9 µM; purified native firefly luciferase;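 active = inhibition above the mean inhibition of all tested sample wells plus 3 SD, cut at about 10% in these data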;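 note: 0% = DMSO with luciferase and 100% = wells lacking luciferase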
* marks the source's active call; other numbers are inactive results; i = inactive; . = not tested or not shown. Most compounds without a hit are left out; they make up all but 2.9% or so of the library.

SMILES	SENP8 block-1	SENP7 block	SENP1 inh	HSP90 inh	SENP8 block-2	SENP6 inh	HSP90 inh confirm	luciferase ctr
O=C(Nc1ncc([N+](=O)[O-])s1)c1ccc2c(c1)OCO2	97*	102*	-63	76*	19	96*	87*	76*
CC(C)(C)c1ccc(-c2cc(-c3ccccc3O)[nH]n2)cc1	37	35	1	52*	12	48	60*	59*
COc1ccc(NS(=O)(=O)c2cc(N=Nc3c(O)[nH]c(=O)[nH]c3=O)ccc2OC)cc1Br	.	.	8	.	30	.	.	.
CCSc1nnc(NC(=O)c2cnccn2)s1	7	4	.	.	.	-3	.	.
Cc1ccc(NC(=O)CN2C(=O)S/C(=C\c3ccc(-c4cccc(C(=O)O)c4C)o3)C2=O)cc1	7	-1	.	26*	.	-3	24*	-6
O=C(Cn1[nH]c(=O)c2ccccc2c1=O)OCC(=O)c1ccccc1Cl	-10	-7	-3	.	-11	-9	.	.
Cc1ccc2oc(/N=C(\N)NC(=O)C3CC3)nc2c1	-2	0	3	27*	14	21	48*	40*
COc1cccc(OC)c1C(=O)Nc1ccc2c(c1)OCCO2	5	10	0	-4	19	7	.	.
CCOc1ccc(OCc2ccc(C(=O)N3CCCCC3)o2)cc1	-3	5	3	23*	-6	-2	13	-26
O=C(O)c1cccc(-n2c(O)c(C=C3N=c4ccccc4=N3)sc2=S)c1	27	7	-19	47*	-116	34	66*	-2
CC(CC12CC3CC(CC(C3)C1)C2)NCc1ccccc1O (centres undefined)	-8	-1	2	0	14	13	.	.
CC(C)(C)c1ccc(OCC(O)CN2CCN(c3ccccn3)CC2)cc1 (centres undefined)	2	8	3	40*	7	8	2	-2
CC(=O)NC1=C(Nc2ccc(N(C)C)cc2)C(=O)c2ccccc2C1=O	14	5	3	21*	44*	38	8	-8
COc1ccc(-n2nc3c(c2NC(=O)c2ccc4c(c2)OCO4)CS(=O)(=O)C3)cc1	-10	-1	-5	1	-101	7	.	.
CCN(CC)c1c(C)nc2ccc(C(=O)N3CCN(C(=O)c4ccco4)CC3)cn12	.	.	-6	.	7	.	.	.
CCOc1nc(-c2ccccc2)ccc1-c1noc(-c2cccs2)n1	-13	-8	-29	0	-101	-13	.	.
O=C(COC(=O)[C@@H]1CCCN1C(=O)c1cccs1)Nc1cccc(Cl)c1	2	-4	4	.	-7	-7	.	.
O=C(CN1C(=O)CCC1=O)Nc1cccc2c1C(=O)NC2=O	-8	-9	-46	21*	-250	3	3	-3
O=C(Nc1ccc(NC(=O)c2ccco2)c(Cl)c1)c1ccc2c(c1)OCCO2	-19	10	3	-1	-4	4	.	.
O=C(N/N=C/c1ccc(O)cc1)c1ccc(NC(=O)c2ccccc2Br)cc1	-7	-5	0	20*	-182	-20	1	-5
